Source: ChEMBL document CHEMBL4311968, “New oxadiazoles with selective-COX-2 and EGFR dual inhibitory activity: Design, synthesis, cytotoxicity evaluation and in silico studies” (Eur J Med Chem, 2019)

What was measured:
[1] = tested on: UO-31; experiment: Antiproliferative against human UO31 cells incubated for 24 hrs by MTT assay; assay type: functional, cell-based; conditions: UO-31, 24 h
Outline: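 UO-31 cells from ATCC, grown in DMEM with 10% FBS, 10 ug/mL insulin and 1% penicillin-streptomycin. Seeded at 1.2–1.8 × 10,000 cells/well with test compound for 24 h. MTT read-out: crystals dissolved in acidified isopropanol, absorbance at 570 nm.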

[2] = target: T1, Prostaglandin G/H synthase 1 (Ovis aries, UniProt P05979); experiment: Inhibition of ovine COX-1 by EIA method
T1 sequence (P05979 whole entry): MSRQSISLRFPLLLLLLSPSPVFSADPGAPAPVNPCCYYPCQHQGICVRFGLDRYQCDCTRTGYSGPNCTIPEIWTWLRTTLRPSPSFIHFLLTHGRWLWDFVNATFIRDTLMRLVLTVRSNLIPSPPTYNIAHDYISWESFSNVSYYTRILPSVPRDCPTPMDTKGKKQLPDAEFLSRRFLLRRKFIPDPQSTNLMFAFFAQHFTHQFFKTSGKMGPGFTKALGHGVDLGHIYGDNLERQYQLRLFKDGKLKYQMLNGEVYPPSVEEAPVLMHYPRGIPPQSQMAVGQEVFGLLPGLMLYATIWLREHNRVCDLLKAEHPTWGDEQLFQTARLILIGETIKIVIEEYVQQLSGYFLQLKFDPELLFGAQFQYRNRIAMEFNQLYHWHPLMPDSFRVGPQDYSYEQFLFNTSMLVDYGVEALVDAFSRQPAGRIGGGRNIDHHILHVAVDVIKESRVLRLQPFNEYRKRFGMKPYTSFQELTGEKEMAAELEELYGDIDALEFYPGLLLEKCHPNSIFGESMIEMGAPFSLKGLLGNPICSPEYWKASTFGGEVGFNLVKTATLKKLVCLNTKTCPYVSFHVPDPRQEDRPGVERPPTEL

[3] = target: Epidermal growth factor receptor (Homo sapiens, UniProt P00533); experiment: Inhibition of recombinant human GST-tagged EGFR catalytic domain (668 to 1210 residues) expressed in baculovirus expression system using TK-biotin peptide as substrate measured after 10 mins by HTRF assay
Sequence of Epidermal growth factor receptor (P00533 whole entry, the tested form may be a part): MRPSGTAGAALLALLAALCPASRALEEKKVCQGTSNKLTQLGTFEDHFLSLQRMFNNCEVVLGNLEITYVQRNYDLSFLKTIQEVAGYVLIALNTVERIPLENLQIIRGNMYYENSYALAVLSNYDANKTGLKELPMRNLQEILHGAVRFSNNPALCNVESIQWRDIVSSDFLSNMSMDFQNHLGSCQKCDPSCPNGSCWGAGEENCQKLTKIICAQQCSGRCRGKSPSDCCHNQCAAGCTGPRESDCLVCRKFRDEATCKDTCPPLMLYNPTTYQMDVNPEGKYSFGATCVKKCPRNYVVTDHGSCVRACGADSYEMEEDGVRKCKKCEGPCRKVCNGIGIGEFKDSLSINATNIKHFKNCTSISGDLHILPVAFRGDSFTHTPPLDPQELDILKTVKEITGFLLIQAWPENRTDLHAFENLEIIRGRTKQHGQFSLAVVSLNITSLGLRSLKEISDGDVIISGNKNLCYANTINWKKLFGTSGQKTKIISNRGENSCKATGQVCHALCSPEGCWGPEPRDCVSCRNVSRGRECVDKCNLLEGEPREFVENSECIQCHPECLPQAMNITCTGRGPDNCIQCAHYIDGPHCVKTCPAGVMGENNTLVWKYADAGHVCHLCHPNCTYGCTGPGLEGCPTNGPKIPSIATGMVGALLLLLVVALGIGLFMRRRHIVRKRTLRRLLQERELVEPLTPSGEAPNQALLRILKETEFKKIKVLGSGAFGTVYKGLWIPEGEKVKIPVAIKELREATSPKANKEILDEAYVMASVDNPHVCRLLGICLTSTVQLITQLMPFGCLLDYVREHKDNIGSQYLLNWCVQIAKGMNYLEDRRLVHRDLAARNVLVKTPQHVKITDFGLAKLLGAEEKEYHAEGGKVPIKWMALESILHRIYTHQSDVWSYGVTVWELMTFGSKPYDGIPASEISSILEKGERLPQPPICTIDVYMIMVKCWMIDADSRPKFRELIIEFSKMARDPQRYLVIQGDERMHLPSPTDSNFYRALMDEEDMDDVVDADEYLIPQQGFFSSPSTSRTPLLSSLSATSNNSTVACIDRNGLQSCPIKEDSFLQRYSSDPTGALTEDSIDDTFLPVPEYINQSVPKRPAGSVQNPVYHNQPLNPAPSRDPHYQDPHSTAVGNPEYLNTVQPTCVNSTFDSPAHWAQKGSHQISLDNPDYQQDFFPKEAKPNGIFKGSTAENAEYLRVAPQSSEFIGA

Row | Structure (SMILES) | IC50 [2] | IC50 [3] | IC50 [1]
1 | CCO/C=N/c1nnc(-c2ccccc2)o1 | 14.2 µM | – | –
2 | O=[N+]([O-])c1ccc(/C=N/c2nnc(-c3ccc(Cl)cc3)o2)cc1 | 12 µM | – | –
3 | CCO/C=N/c1nnc(-c2ccc(Cl)cc2)o1 | 15.4 µM | – | 0.0527 µM
4 | O=C(Nc1ccccc1)Nc1nnc(-c2ccc(Cl)cc2)o1 | 10.9 µM | – | –
5 | N#CCC(=O)Nc1nnc(-c2ccc(Cl)cc2)o1 | 13.7 µM | – | –
6 | O=[N+]([O-])c1ccc(/C=N/c2nnc(-c3ccccc3)o2)cc1 | 9.81 µM | – | –
7 | CCO/C=N/c1nnc(-c2cccnc2)o1 | 12.7 µM | – | 0.31 µM
8 | O=[N+]([O-])c1ccc(/C=N/Nc2nnc(-c3ccncc3)o2)cc1 | 9.87 µM | 0.412 µM | 0.0086 µM
9 | Clc1ccc(/C=N/c2nnc(-c3cccnc3)o2)cc1 | 10.5 µM | 1.13 µM | 0.0136 µM
10 | C(=N\Nc1nnc(-c2ccncc2)o1)/c1ccccc1 | 10.6 µM | – | –
11 | Clc1ccc(/C=N/c2nnc(-c3ccccc3)o2)cc1 | 11.4 µM | – | –
12 | N#CCC(=O)Nc1nnc(-c2cccnc2)o1 | 13.1 µM | – | –
13 | COc1cccc2c1C(=O)c1c(O)c3c(c(O)c1C2=O)C[C@@](O)(C(=O)CO)C[C@@H]3O[C@H]1C[C@H](N)[C@H](O)[C@H](C)O1 [DOXORUBICIN] | – | – | 0.00745 µM

More lines, main results first:

Row | IC50 [2] | IC50 [3] | Structure (SMILES) | IC50 [1]
14 | 6.87 µM | – | O=C(Nc1ccccc1)Nc1nnc(-c2ccccc2)o1 | 0.0332 µM
15 | 6.78 µM | – | O=C(CSc1nnc(-c2ccncc2)o1)N/N=C/c1ccc(Cl)cc1 | –
16 | 4.49 µM | – | O=C(CSc1nnc(-c2ccncc2)o1)N/N=C/c1ccc([N+](=O)[O-])cc1 | –
17 | 5.71 µM | – | Brc1ccc(/C=N/Nc2nnc(-c3ccncc3)o2)cc1 | –
18 | 8.69 µM | – | Clc1ccc(/C=N/Nc2nnc(-c3ccncc3)o2)cc1 | –
19 | 6.84 µM | – | Clc1ccc(-c2nnc(CSc3nnc(-c4ccncc4)o3)o2)cc1 | –
20 | 5.39 µM | – | Clc1ccc(/C=N/c2nnc(-c3ccc(Cl)cc3)o2)cc1 | 0.0296 µM
21 | 4.17 µM | – | Brc1ccc(-c2nnc(CSc3nnc(-c4ccncc4)o3)o2)cc1 | 0.0835 µM
22 | 9.37 µM | – | O=C(Nc1ccccc1)Nc1nnc(-c2cccnc2)o1 | 0.00576 µM
23 | 7.54 µM | – | Clc1ccc(-c2nnc(/N=C/c3ccccc3)o2)cc1 | –
24 | 8.29 µM | – | O=[N+]([O-])c1ccc(/C=N/c2nnc(-c3cccnc3)o2)cc1 | –
25 | 7.96 µM | – | Oc1ccc(-c2nnc(CSc3nnc(-c4ccncc4)o3)o2)cc1 | –
